Laboratory results taken from ChEMBL document CHEMBL3352220, “Design, synthesis, anticancer activity and docking studies of novel 4-morpholino-7,8-dihydro-5H-thiopyrano[4,3-d]pyrimidine derivatives as mTOR inhibitors” (Bioorg Med Chem, 2014).

How the values were obtained:
[1] = Cytotoxicity against human PC3 cells after 72 hrs by MTT assay; assay type: functional, cell-based; conditions: PC-3, 72 h
Procedure, shortened: (§1)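 Cells grown in MEM with 10% FBS; ~4 × 10³ cells/well plated and held 24 h at 37 °C, 5% CO2. Compounds added at indicated final concentrations for 72 h. MTT added, 4 h at 37 °C; formazan dissolved in DMSO, absorbance read at 492 nm against 630 nm reference. Tested three times per cell line; inhibition rates or IC50 averaged from two determinations.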

[2] = target: T1, Serine/threonine-protein kinase mTOR (Homo sapiens, UniProt P42345); experiment: Inhibition of mTOR kinase (unknown origin) after 1 hr by TR-FRET assay
[3] = target: Phosphatidylinositol 4,5-bisphosphate 3-kinase catalytic subunit alpha isoform (Homo sapiens) (UniProt P42336); experiment: Inhibition of PI3K-alpha (unknown origin) using l-alpha-phosphatidylinositol as substrate at 10 uM after 60 mins by luminescence assay
[4] = Cytotoxicity against human H460 cells after 72 hrs by MTT assay; assay type: functional, cell-based; conditions: NCI-H460, 72 h; procedure, shortened: as §1
[5] = target: T1, Serine/threonine-protein kinase mTOR; experiment: Selectivity ratio of BMCL-200908069-1 IC50 to compound IC50 for mTOR kinase (unknown origin)
PC-3 = experiment: Selectivity ratio of BMCL-200908069-1 IC50 to compound IC50 for human PC3 cells; assay type: functional
[6] = Selectivity ratio of BMCL-200908069-1 IC50 to compound IC50 for human H460 cells; assay type: functional

Chain of Phosphatidylinositol 4,5-bisphosphate 3-kinase catalytic subunit alpha isoform (Homo sapiens) (P42336 whole entry, canonical isoform): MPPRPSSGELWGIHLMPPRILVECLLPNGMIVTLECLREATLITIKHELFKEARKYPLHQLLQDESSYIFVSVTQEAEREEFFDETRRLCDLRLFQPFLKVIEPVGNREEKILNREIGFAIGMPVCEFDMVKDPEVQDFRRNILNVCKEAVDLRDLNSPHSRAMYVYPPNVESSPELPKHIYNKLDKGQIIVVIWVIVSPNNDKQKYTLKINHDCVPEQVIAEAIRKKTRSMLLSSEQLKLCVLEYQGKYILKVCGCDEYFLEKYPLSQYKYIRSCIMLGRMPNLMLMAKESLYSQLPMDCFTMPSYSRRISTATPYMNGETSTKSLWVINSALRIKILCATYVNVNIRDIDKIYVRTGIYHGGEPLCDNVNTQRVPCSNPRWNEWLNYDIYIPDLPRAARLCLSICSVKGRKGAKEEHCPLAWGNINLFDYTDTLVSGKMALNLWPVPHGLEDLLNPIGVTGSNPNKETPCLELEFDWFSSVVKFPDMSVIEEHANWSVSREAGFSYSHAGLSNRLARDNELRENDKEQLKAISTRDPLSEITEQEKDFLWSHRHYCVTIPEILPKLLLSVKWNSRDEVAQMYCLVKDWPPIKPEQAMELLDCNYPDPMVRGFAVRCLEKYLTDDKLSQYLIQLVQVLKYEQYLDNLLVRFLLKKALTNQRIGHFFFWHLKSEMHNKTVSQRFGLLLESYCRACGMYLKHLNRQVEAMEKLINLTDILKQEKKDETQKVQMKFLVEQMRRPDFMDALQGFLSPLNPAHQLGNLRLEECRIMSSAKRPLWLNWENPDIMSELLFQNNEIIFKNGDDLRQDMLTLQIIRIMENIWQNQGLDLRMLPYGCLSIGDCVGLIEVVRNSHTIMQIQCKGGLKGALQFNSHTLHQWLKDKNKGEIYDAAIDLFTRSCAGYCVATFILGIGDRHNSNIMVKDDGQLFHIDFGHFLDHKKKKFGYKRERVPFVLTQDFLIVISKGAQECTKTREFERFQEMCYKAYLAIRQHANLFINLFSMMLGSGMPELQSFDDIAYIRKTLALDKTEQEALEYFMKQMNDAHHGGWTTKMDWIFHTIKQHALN

| SMILES | IC50 [2] [µM] | inhibition [3] [%] | Ratio IC50 [5] | IC50 [1] [µM] | IC50 [4] [µM] | Ratio IC50 (PC-3) | Ratio IC50 [6] |
| --- | --- | --- | --- | --- | --- | --- | --- |
| Oc1ccc(/C=N/Nc2nc3c(c(N4CCOCC4)n2)CSCC3)cc1Br | 1.94 | 18.8 | – | 14.4 | 10.8 | – | – |
| COc1cc(/C=N/Nc2nc3c(c(N4CCOCC4)n2)CSCC3)cc(OC)c1O | 0.8 | 12 | 1.71 | 11.9 | 7.43 | 1.37 | 1.28 |
| COc1cc(/C=N/Nc2nc(N3CCOCC3)nc(N3CCOCC3)n2)cc(OC)c1O | 1.37 | – | – | 16.3 | 9.52 | – | – |
| Oc1c(Br)cc(/C=N/Nc2nc3c(c(N4CCOCC4)n2)CSCC3)cc1Br | 2.67 | 21.6 | – | > 20 | – | – | – |

Continued by falling IC50 [2], values first:

| IC50 [2] [µM] | inhibition [3] [%] | Ratio IC50 [5] | SMILES | IC50 [1] [µM] | IC50 [4] [µM] | Ratio IC50 (PC-3) | Ratio IC50 [6] |
| --- | --- | --- | --- | --- | --- | --- | --- |
| 6.93 | 24.9 | – | O=S1(=O)CCc2nc(N/N=C/c3cc(Br)c(O)c(Br)c3)nc(N3CCOCC3)c2C1 | > 20 | – | – | – |
| 2.2 | 6.2 | – | COc1cc(/C=N/Nc2nc3c(c(N4CCOCC4)n2)CS(=O)(=O)CC3)cc(OC)c1O | > 20 | – | – | – |
